Assay outcomes deposited in PubChem by The Scripps Research Institute Molecular Screening Center.
Sampled rows, rich in hits. Any-hit rate of the full collection: about 1.9%.
TDP2 absorb: blocks human TDP2 phosphodiesterase activity | O95551 | recombinant TDP2, T5PNP hydrolysis, p-nitrophenol absorbance 415 nm | inhibition, % at 12.8 µM | 370,000 tested, 0.34% active;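 active = inhibition above the mean of all tested compounds plus 3 SD, set per campaign, cut at about 25% in these data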
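test system = human TDP2 enzyme | input = TDP2 enzyme at 120 nM final | medium = 50 mM Tris-HCl pH 7.5 with Mg2+, KCl, DTT, BSA | also added = T5PNP substrate, 5 mM | times = 2 h at 37 °C | technique = epi absorbance | benchmarks = high control without enzyme, low control DMSO plus TDP2 | replication = each compound tested once, singlicate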
Tn6 DDE FP: inhibitors of Tn6 peptide binding to human fibrin DD(E); inhibition, % at 8.3 µM; Fibrin DD(E) TRITC-Tn6 fluorescence polarization displacement; P02675; 370,000 tested, 0.21% active; AID 720509;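 active = inhibition above a per-campaign cutoff: mean of compounds within control limits plus 3 SD, cut at about 15% in these data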
MBD2 DNA inh: inhibitors of human MBD2 binding to methylated oligonucleotide | Q9UBB5 | TR-FRET | inhibition, % at 4.4 µM | 370,000 tested, 0.31% active | AID 686964; in the data active = inhibition above about 13%
Target sequence (Q9UBB5 whole entry, looked up): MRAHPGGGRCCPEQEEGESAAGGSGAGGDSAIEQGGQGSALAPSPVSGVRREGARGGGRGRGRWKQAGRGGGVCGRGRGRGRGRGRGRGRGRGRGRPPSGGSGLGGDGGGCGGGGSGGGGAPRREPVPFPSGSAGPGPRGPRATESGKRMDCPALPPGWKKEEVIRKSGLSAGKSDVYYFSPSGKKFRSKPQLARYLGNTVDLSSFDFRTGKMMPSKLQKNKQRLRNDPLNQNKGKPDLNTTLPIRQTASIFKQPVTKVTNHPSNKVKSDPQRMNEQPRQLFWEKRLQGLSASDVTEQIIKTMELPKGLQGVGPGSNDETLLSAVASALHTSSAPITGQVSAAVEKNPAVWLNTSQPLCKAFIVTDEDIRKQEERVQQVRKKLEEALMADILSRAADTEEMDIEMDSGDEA
DDE Tn7 FP inh: inhibitors of Tn7 peptide binding to human fibrin DD(E); P02675; FP displacement of FITC-Tn7 peptide from fibrin DD(E); 0% = median of compound wells per plate; inhibition, % at 8.3 µM; 370,000 tested, 0.13% active; AID 720508;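 active = inhibition above the mean of compounds falling within the control limits plus 3 SD of them, cut at about 14% in these data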
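Assay system: human fibrin DD(E). Input: DD(E) 2 µM final. Medium: Tris buffer with calcium and detergent, pH 7.8. Compound dosing: single point at 8.3 µM. Timing: 10 min plus 3 h, room temperature. Technique: fluorescence polarization of the labelled Tn7 tracer. Read-out: percent inhibition. Replicates: singlicate testing.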
LEDGF integ inh: blocks HIV-1 LEDGF/p75-dependent DNA integration; TR-FRET IN-LEDGF/p75 DNA integration, Eu/Cy5; 370,000 tested, 0.64% active; inhibition, % at 3.7 µM;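 active = inhibition above the screen-wide mean plus 3 SD, cut at about 13% in these data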;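 also: signal is the Cy5 over europium emission ratio at 671 and 618 nm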
UHRF1 binding: human UHRF1 methylated DNA binding inhibitors; UHRF1 binding to methylated oligo, TR-FRET; 370,000 tested, 0.75% active; inhibition, % at 4.4 µM; AID 687016; in the data active = inhibition above about 21%;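 also: UHRF1 SRA domain binding a hemimethylated CpG hairpin DNA probe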
TDP2 confirm: human TDP2 inhibition, confirmation; recombinant human TDP2, absorbance read-out; inhibition, % at 12.8 µM; 1,100 tested, 22% active; shares compounds with TDP2 absorb; in the data active = inhibition above about 25%
IN multimer act: HIV-1 integrase multimerization activation, counter-screen | shares compounds with LEDGF integ inh | TR-FRET HIV-1 integrase multimerization, biochemical | activation, % at 7.7 µM | 2,000 tested, 17% active; in the data active = activation above about 8.9%
TR-FRET interf: TR-FRET optical interference, LEDGF/p75 integration counter-screen; inhibition, % at 7.7 µM; 2,000 tested, under 10 active; TR-FRET optical interference counterscreen, HIV-1 IN multimerization; shares compounds with LEDGF integ inh;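 active = inhibition above the mean over all tested compounds plus 3 SD, which no compound reached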
IN-LEDGF confirm: confirmation of HIV-1 LEDGF/p75-dependent integration inhibitors; shares compounds with LEDGF integ inh; TR-FRET LEDGF/p75-dependent HIV-1 integration, biochemical; inhibition, % at 3.7 µM; 2,000 tested, 36% active; AID 1053136; in the data active = inhibition above about 14%
Large screens that a line does not name were inactive (follow-up assays come after a bar, where shown).

O=C1CC(c2ccccc2)=NN1c1ccccc1	TDP2 absorb 65, LEDGF integ inh 21 | TDP2 confirm inactive | IN multimer act inactive | TR-FRET interf inactive | IN-LEDGF confirm inactive
COc1ccc(C(=O)NNC(=O)CSc2nc3c(c(=O)n(C)c(=O)n3C)n2C)cc1	TDP2 absorb 25 | TDP2 confirm inactive
Oc1cc(NCCN2CCOCC2)cc2cccnc12	TDP2 absorb 31.5, LEDGF integ inh 36.9 | TDP2 confirm inactive | IN multimer act inactive | TR-FRET interf inactive | IN-LEDGF confirm 42.4
C[C@@H]1CN([C@@H](C)CO)C(=O)CCCn2cc(nn2)CO[C@H]1CN(C)C(=O)C1CCCCC1	none
COc1cc(/C=C(\C#N)c2nc3ccccc3s2)cc([N+](=O)[O-])c1O	none
COc1ccc(N2CCN(CCNS(=O)(=O)c3cccs3)CC2)cc1	none
COc1ccc(CN2CCNC(=O)C2CC(=O)N(C)CC2CCOCC2)cc1OC (centres undefined)	none
Cc1ccc(Cc2c(-c3ccccc3)nc3c4ccccc4ccn23)cc1	none
COc1ccc(-c2nc3c4ccccc4ccn3c2Cc2ccc(C)cc2)cc1OC	none
NC1=C(Cl)C(=O)c2ccc(S(N)(=O)=O)cc2C1=O	TDP2 absorb 76.0, LEDGF integ inh 29.2 | TDP2 confirm 73.7 | IN multimer act 11.9 | TR-FRET interf inactive | IN-LEDGF confirm 76.0
O=c1[nH]c(Nc2ccc(F)cc2)cc2ccccc12	TDP2 absorb 76.8, LEDGF integ inh 52.9 | TDP2 confirm 64.9 | IN multimer act inactive | TR-FRET interf inactive | IN-LEDGF confirm 66.6
CC1CCCC(NC(=O)COC(=O)c2ccccc2[N+](=O)[O-])C1C (centres undefined)	none
Cc1nn(-c2ccccc2)c(Cl)c1C1C(C#N)=C(N)Oc2c1c(C)nn2-c1ccccc1 (centres undefined)	TDP2 absorb 27 | TDP2 confirm inactive
O=C(NCc1ccccc1)[C@H]1CCCN1C(=O)[C@H]1CCCN1C(=O)c1ccc(Cl)cc1	none
COCCNC(=O)CN(C(=O)Cn1nnc2ccccc21)c1ccccc1C	none
Cn1c(=O)c2c(-c3ccccc3)n(-c3ccc(N)cc3)cc2n(C)c1=O	TDP2 absorb 57.8, LEDGF integ inh 40.0 | TDP2 confirm 27.3 | IN multimer act inactive | TR-FRET interf inactive | IN-LEDGF confirm inactive
C(=N\Nc1nncn1/N=C/c1ccco1)/c1ccco1	TDP2 absorb 55, LEDGF integ inh 37 | TDP2 confirm inactive | IN multimer act inactive | TR-FRET interf inactive | IN-LEDGF confirm inactive
CN1CCC(C)(C(=O)Nc2cccc(Oc3ccccc3)c2)C1 (centres undefined)	TDP2 absorb 81 | TDP2 confirm inactive
Cc1cc(C)nc(N2N=C(c3ccccc3)CC2=O)n1	none
COC(=O)C1=C(C)NC(C)=C(C(=O)OC)C(N2C(=O)CCC2=O)C1 (centres undefined)	none
Cc1cc(C)cc([C@H]2C[C@]34CN(C(=O)OC(C)(C)C)S(=O)(=O)[C@H]3C[C@H]2O4)c1	none
CCCCCNC(=O)C(C1CC1)n1c(=O)c(-c2ccco2)nc2ccccc21 (centres undefined)	TDP2 absorb 53.9 | TDP2 confirm inactive
Cn1c(C(=O)N2CCCC2)cc2c(=O)n(C)c3ccccc3c21	none
COc1ccc(OC)c(/C=N/Nc2nncn2/N=C/c2cc(OC)ccc2OC)c1	TDP2 absorb 67, LEDGF integ inh 39 | TDP2 confirm inactive | IN multimer act inactive | TR-FRET interf inactive | IN-LEDGF confirm inactive
COc1ccc2c(c1)Cc1sc(NC(C)=O)nc1-2	TDP2 absorb 49, LEDGF integ inh 15 | TDP2 confirm 29 | IN multimer act inactive | TR-FRET interf inactive | IN-LEDGF confirm 27
CC(Nc1cccc2ccccc12)C(=O)N/N=C/c1ccc([N+](=O)[O-])cc1 (centres undefined)	TDP2 absorb 31, LEDGF integ inh 16 | TDP2 confirm inactive | IN multimer act inactive | TR-FRET interf inactive | IN-LEDGF confirm inactive
C[N+]1=C(/C=C/Nc2ccccc2Cl)C(C)(C)c2ccccc21	none
CC(c1ccccc1)n1cc(C(=O)N2CCCC2)nn1 (centres undefined)	none
COCc1cc(N2CCN(C(=O)OC(C)(C)C)C[C@@H]2C)ccc1N1C[C@@H](C)O[C@@H](C)C1	none
CC(C)NCCOc1cccc(Br)c1	none
O=C1C=C(N2CCOCC2)c2ccccc2C1=O	TDP2 absorb 64.7, LEDGF integ inh 22.3 | TDP2 confirm 86.5 | IN multimer act inactive | TR-FRET interf inactive | IN-LEDGF confirm 72.3
COc1ccc2c(c1)Cc1sc(NC(=O)c3cccnc3)nc1-2	none
Cc1nnc(N/N=C\c2ccc(-c3ccccc3[N+](=O)[O-])o2)n1N	TDP2 absorb 77.6, LEDGF integ inh 42.7 | TDP2 confirm inactive | IN multimer act inactive | TR-FRET interf inactive | IN-LEDGF confirm inactive
Cc1nn(-c2ccccc2)c2sc(C(=O)N3CCN(S(=O)(=O)c4ccc(Br)s4)CC3)cc12	none
O=C(NCc1ccco1)C1CCCN(S(=O)(=O)c2ccc(F)cc2)C1 (centres undefined)	none
COc1ccc(CN(CCN2CCOCC2)C(=O)c2cccc(F)c2F)cc1OC	none
CC1(C)CC(=O)C(C=Nc2ccc(N)cc2)=C(O)C1	TDP2 absorb 54.0, LEDGF integ inh 35.7 | TDP2 confirm inactive | IN multimer act inactive | TR-FRET interf inactive | IN-LEDGF confirm inactive
N#CC1=C(N)Oc2n[nH]c(-c3cccs3)c2C1c1ccoc1 (centres undefined)	none
C[C@H]1CN([C@@H](C)CO)C(=O)CCCn2cc(nn2)CO[C@@H]1CN(C)S(=O)(=O)c1ccc(F)cc1	none
